Only some compounds are listed: those with a hit (about 9.2% of all), similar ones and a draw of the others.
ERa coact pot: ER-alpha (human) coactivator binding potentiation. TR-FRET ERalpha-LBD/SRC-Cy5 coactivator binding, 2 h; 100 = basal binding, no effect. coactivator binding (% of control), % at 25.6 µM. 1.3% of 86,000 active. AID 639; in the data active means activity above about 200%;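 further: binding measured in presence of low estradiol as agonist stimulus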
ERa coact inh: blocks coactivator binding to human estrogen receptor alpha; TR-FRET ER-alpha LBD / SRC-1 peptide, estradiol-bound; inhibition, % at 25.6 µM; 1.7% of 86,000 active; in the data active means inhibition above about 50%
Fibroblast inh: blocks proliferation of human lung fibroblasts. LL 47 human lung fibroblast viability, ATP luminescence; stronger effect = lower value. AID 719. 1.1% of 85,000 active. viability, % at 10 µM;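 active means viability at or below 50% in the single dose screen; inactive means viability above 50%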;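 further: compound exposure lasted 72 h before the ATP readout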
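Test system: LL 47 human lung fibroblasts; Quantity: 1,150 cells/well; Buffer or medium: IMEM plus 15% FBS; Dosing: tenfold compound dosing solution, DMSO at 0.1%; Timing: overnight cell rest, 72 h compound treatment at 37 °C; Detection: ATP-based CellTiter-Glo luminescent readout; Read-out basis: viability percentage against median untreated-cell control; Controls: cell-only wells, no compound.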
HUVEC inhibit: inhibitors of human endothelial cell proliferation; 1.1% of 86,000 active; HUVEC proliferation, CellTiter-Glo luminescence, 72 h; stronger effect = lower value; AID 648; viability, % at 10 µM (by protocol);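 active means viability at or below 30%; inactive means viability above 30%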
H69AR inhibit: growth inhibitors of human H69AR lung tumor cells; 6% of 85,000 active; H69AR lung tumor viability, ATP luminescence, 72 h; stronger effect = lower value; viability, % at 10 µM;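 active means viability at or below 40%; inactive means viability above 40%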;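 further: multidrug resistant small cell line overexpressing MRP-1 efflux transporter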
ERb SRC1 inh: ER-beta (human) coactivator binding inhibition; Q92731; TR-FRET ER-beta LBD / SRC1-Cy5 peptide binding; receptor agonist-loaded with 1 µM estradiol; inhibition, % at 25.6 µM; 1.3% of 86,000 active; AID 633;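 active means compounds whose percent inhibition of the receptor-coactivator binding signal exceeds about 50% in the single-dose screen, limit read from the data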
Target sequence (Q92731 whole entry, looked up, the tested form may be a part): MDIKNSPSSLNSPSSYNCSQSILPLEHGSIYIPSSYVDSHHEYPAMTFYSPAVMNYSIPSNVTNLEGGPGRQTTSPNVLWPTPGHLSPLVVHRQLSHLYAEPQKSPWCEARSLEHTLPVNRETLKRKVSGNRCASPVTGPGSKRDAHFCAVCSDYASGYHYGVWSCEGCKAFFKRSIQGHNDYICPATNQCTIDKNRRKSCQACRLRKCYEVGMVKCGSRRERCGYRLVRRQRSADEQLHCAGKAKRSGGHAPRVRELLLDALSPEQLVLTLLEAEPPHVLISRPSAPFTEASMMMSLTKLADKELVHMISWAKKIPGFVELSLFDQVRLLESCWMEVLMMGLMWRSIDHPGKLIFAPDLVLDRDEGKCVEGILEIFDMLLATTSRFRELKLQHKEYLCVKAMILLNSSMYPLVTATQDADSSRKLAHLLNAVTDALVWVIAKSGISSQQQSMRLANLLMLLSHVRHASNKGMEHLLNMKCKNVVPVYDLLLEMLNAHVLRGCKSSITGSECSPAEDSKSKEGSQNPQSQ
Large screens that a line does not name were inactive; [ ] = dose if it differs, or a comment.

COc1ccc(C(=O)Nc2nc3ccc(S(C)(=O)=O)cc3s2)cc1	none (no result: Fibroblast inh)
CC(=O)NC(CCS(C)(=O)=O)C(=O)Nc1ccc(F)cc1Cl (configuration not stated)	none
Cc1ccc(-c2n[nH]c(=S)n2C)cc1	none
COc1ccc(Nc2nc(C)nc3c2nnn3Cc2ccccc2)cc1OC	none
Cc1cccc(-n2ncc3c(NCc4ccco4)ncnc32)c1	H69AR inhibit 26.3
NS(=O)(=O)c1ccc(CCNC(=O)Nc2ccc(Cl)c(Cl)c2)cc1	H69AR inhibit 19.4
Cc1ccc(NC(=O)CS(=O)CC(=O)Nc2ccc3c(c2)OCO3)cc1Cl (configuration not stated)	none
O=C(NCc1ccc(Cl)cc1Cl)C(=O)N1CCCCC1	none
Cc1ccc2c(n1)CC(C)(C)C/C2=N\O	none
CCOC(=O)c1cc(C(C)(C)C)oc1CNC(=O)c1c(C)oc2c1CCCC2	none
Cc1ccc2nc(NCCCO)nc(-c3ccccc3)c2c1	H69AR inhibit 8.9
S=P(c1ccc(N2CCOCC2)cc1N1CCOCC1)(N1CCOCC1)N1CCOCC1	none
O=C1c2ccccc2NC(c2ccc3c(c2)OCCO3)N1c1ccc2c(c1)OCCO2 (configuration not stated)	none
CCOC(=O)C1=C(C)N(C)C(=O)NC1c1c(C)nn(-c2ccc(C)cc2)c1Cl (configuration not stated)	H69AR inhibit 31.0
Cc1c(NS(=O)(=O)c2ccc3c(c2)OCCO3)cccc1-c1nc2cccnc2s1	ERa coact pot 244[fluorescence artefact?]
CN1CCN(/C=N/C2=C(C#N)C(c3ccccc3)C3=C(CC(C)(C)CC3=O)O2)CC1 (configuration not stated)	H69AR inhibit 39
CCN(C(=O)CN1CCCc2ccccc21)c1c(N)n(Cc2ccccc2)c(=O)[nH]c1=O	ERb SRC1 inh 80[fluorescence artefact?]
Cc1nc(C)c(-c2csc(NCc3ccco3)n2)s1	none
Cc1cc2cc3c(cc2nc1SCC(=O)N1c2ccccc2CC1C)OCO3 (configuration not stated)	ERa coact inh 51[fluorescence artefact?]
CN1C(=O)SC(Nc2ccccc2)C1=O (configuration not stated)	none
COc1ccc(-n2c(COc3ccc(Cl)cc3)nnc2SCc2ccc(C#N)cc2)cc1	H69AR inhibit 32
CC(=O)NC1Sc2ccccc2N=C1c1ccccc1 (configuration not stated)	none
CN(C)c1ccc(C2N(c3cccc(Cl)c3)C(=O)C3CCCN32)cc1 (configuration not stated)	none
COc1cc(-c2ccc(NC(=O)CN3CCCCC3)c(OC)c2)ccc1NC(=O)CN1CCCCC1	none
Cc1ccc(NC(=O)CS(=O)Cc2nc(-c3ccc(C)cc3)oc2C)cc1 (configuration not stated)	none
CCOC(=O)c1c(C)[nH]c(C(=O)COC(=O)CSC)c1C	none
c1ccc2c(c1)CCN(Cc1nnnn1Cc1ccc3c(c1)OCO3)C2	none
COc1cc2nc(SCC(=O)NC3CC3)n(CCC3=CCCCC3)c(=O)c2cc1OC	HUVEC inhibit 24.8, H69AR inhibit 33.6
O=C(Cc1ccccc1)Nc1nc2ccccc2[nH]1	none
CCCCN(C(=O)NC(=O)Nc1ccccc1OC)S(C)(=O)=O	none
CSc1ccc(S(=O)(=O)Nc2c(C)cccc2C)cc1	ERa coact inh 54.7
COc1ccc(C2=NOC(C(=O)NCc3cccs3)C2)cc1OC (configuration not stated)	H69AR inhibit 24.2
Oc1c(Cl)cc(Cl)c2c1NCCC2	ERa coact inh 89[fluorescence artefact?], H69AR inhibit 4.4, ERb SRC1 inh 70[fluorescence artefact?]
Cc1ccc2oc3c(c(=O)c2c1)C(c1cccc(Br)c1)N(Cc1ccco1)C3=O (configuration not stated)	Fibroblast inh 11, H69AR inhibit 3.1
Oc1ccccc1-c1cc(-c2cccc(F)c2)n[nH]1	none
Cc1ccc(/C(N)=N/OC(=O)/C=C/c2ccccc2)cc1	none
CCOC(=O)C1=C(N)Oc2cc(C)[nH]c(=O)c2C1c1ccncc1 (configuration not stated)	none
Cc1ccc(O)c(-c2cc(-c3ccccc3C)[nH]n2)c1	H69AR inhibit 0.5
N=C1C(c2nc3ccccc3[nH]2)=C(O)CN1c1ccc(CC(=O)O)cc1	ERb SRC1 inh 57.5
CC1(C)CC(=O)C(C=NCC2CCN(C(=O)Nc3ccc(Cl)c(Cl)c3)CC2)=C(O)C1	none
Cc1cc2occ(CC(=O)NC3=NCCS3)c2cc1C(C)C	none
COCCNC(=O)c1ccc(CN2CCOCC2)cc1	none
COCCCNC(=O)CCCn1c(=O)[nH]c2ccccc2c1=O	none (no result: Fibroblast inh)
COc1cc(CCC(=O)OCC(=O)Nc2ncc(Cl)cc2Cl)cc(OC)c1OC	ERa coact inh 56[fluorescence artefact?], ERb SRC1 inh 59
COc1ccc(CNC(=O)c2ccc(S(=O)(=O)N3CCCC3)cc2)cc1OC	none
Cc1ccc(Cl)cc1N1CCN(C(=O)C2CCN(S(=O)(=O)c3c(C)nn(C)c3C)CC2)CC1	H69AR inhibit 25.0
CCOC(=O)N1CCN(Cc2ccccn2)CC1	none
C=CCS(=O)(=O)c1nc2ccccc2s1	H69AR inhibit 1.1
COc1ccc(NS(=O)(=O)c2ccc(SC)cc2)cc1	none
CN(C)S(=O)(=O)c1ccc2nc(NC(=O)c3cccs3)sc2c1	H69AR inhibit 29
Cc1cccc(N(C(=O)CCC(=O)Nc2cccnc2)C(C(=O)NC2CCCC2)c2ccncc2)c1 (configuration not stated)	none
COc1ccc2c(c1)C1(Nc3ccccc3-c3nc4ccccc4n31)C(=O)N2C (configuration not stated)	H69AR inhibit 37 (no result: Fibroblast inh)
O=C1N=C(N2CCOCC2)S/C1=C1\C(=O)N(Cc2ccccc2)c2ccc(Br)cc21	ERa coact inh 92.9[fluorescence artefact?]
O=C(Nc1ccccc1)Nc1cc(Cl)cc(Cl)c1	HUVEC inhibit 28.3, H69AR inhibit 1.8
CCC(=Nc1ccc(N)cc1)C1=C(O)C(C(=O)OC)C(C)(C)CC1=O (configuration not stated)	ERb SRC1 inh 83[fluorescence artefact?] (no result: H69AR inhibit)
C=CCn1c(CNC(=O)c2ccco2)nnc1SCC(=O)N1c2ccccc2Sc2ccccc21	H69AR inhibit 34
Cc1ccc(NC(=O)CN(C)C(=O)CSc2nc3ccccc3o2)cc1	none
Nc1c(Cl)cc(Cl)cc1C(=O)OCC(=O)NC1CC1	ERb SRC1 inh 55.1
Cc1cc2c(C)c(C)c(=O)[nH]c2cc1N	ERa coact inh 68.7[fluorescence artefact?]
CS(=O)(=O)N(CC(=O)NCc1ccncc1)Cc1ccc(Cl)cc1	none
CCc1ccc2nc(NC(=O)c3ccc4c(=O)[nH]c(CN5CCOCC5)nc4c3)sc2c1	ERa coact inh 69
CCOC(=O)C(CC)Sc1nc(-c2ccc(OC)cc2)nc2c1c(=O)n(C)c(=O)n2C (configuration not stated)	none
COc1ccc(OC)c(C2=Nn3c(nnc3-c3ccco3)SC2)c1	none
Cc1ccc(C(=O)c2cn[nH]c2-c2ccccc2O)cc1	none

Assay outcomes: PubChem BioAssay, several laboratories
